# Results of several laboratories.
# Lines come from different studies, so protocols differ.
# Cell line: LNCaP
# Read-out: cell growth or viability
Compound,technique,tested at,time,quantity,value
CC(C)C[C@H](NC(=O)[C@H](Cc1ccccc1)NC(=O)c1cnccn1)B(O)O,ATP luminescence,,,IC50,0.019 µM
CC(=O)O[C@@]12CO[C@@H]1C[C@H](O)[C@@]1(C)C(=O)[C@H](O)C3=C(C)[C@@H](OC(=O)[C@H](O)[C@@H](NC(=O)OC(C)(C)C)c4ccccc4)C[C@@](O)([C@@H](OC(=O)c4ccccc4)[C@H]21)C3(C)C,trypan blue,,,IC50,0.001 µM
COc1cc(Nc2nccc(-c3cnn4nc(OC)ccc34)n2)cc(C(F)(F)F)c1,ATP luminescence,,,IC50,0.47 µM
CNC(=O)c1ccc(N2C(=S)N(c3ccc(C#N)c(C(F)(F)F)c3)C(=O)C2(C)C)cc1F,MTT,,,GI50,13.7 µM
COc1cc(C(=O)c2csc(-c3ccccc3)n2)cc(OC)c1OC,SRB,,96 h,IC50,0.028 µM
COC1=CC(=O)N(C(=O)[C@@H](CCC(Cl)(Cl)Cl)NC(=O)C(C)(C)C)[C@@H]1CCC(Cl)Cl,resazurin,,96 h,IC50,6.9 µM
CC(O)(CS(=O)(=O)c1ccc(F)cc1)C(=O)Nc1ccc(C#N)c(C(F)(F)F)c1 (stereo not shown),XTT,,7 days,IC50,4.6 µM
O=C(O)C(c1c[nH]c2ccccc12)c1c[nH]c2ccccc12,MTT,100 µM,48 h,inhibition,34%
C[C@]12CC[C@H](O)CC1=CC[C@@H]1[C@@H]2CC[C@]2(C)C(n3cnc4ccccc43)=CC[C@@H]12,XTT,,7 days,IC50,2.6 µM
O=C(O)/C=C/c1cccc(C(c2c[nH]c3ccccc23)c2c[nH]c3ccccc23)c1,MTT,,48 h,IC50,43 µM
COc1ccc2c(N(C)c3ccc(/C(C)=N/OCCN)cc3)c3c(Cl)coc3nc2c1,trypan blue,,72 h,IC50,0.235 µM
FC(F)(F)c1ccc(C(c2c[nH]c3ccccc23)c2c[nH]c3ccccc23)cc1,MTT,20 µM,48 h,inhibition,97%
O=C(CCCCCCC(=O)Nc1ccc(CCF)cc1)NO,MTT,,72 h,GI50,4.8 µM
Cn1cc(C(c2ccc(C(=O)O)cc2)c2cn(C)c3ccccc23)c2ccccc21,MTT,,48 h,IC50,36 µM
O=C(CCCCCCC(=O)Nc1ccccc1)NO,MTT,,72 h,GI50,5.2 µM
C[C@]12CC[C@H](O)CC1=CC[C@@H]1[C@@H]2CC[C@]2(C)C(c3cccnc3)=CC[C@@H]12,MTT,,,GI50,11.2 µM
